Source: paper PMC8504815 (Clinical and Translational Science, 2021)
Entries after “also recorded” stand apart in the source; their conditions may differ.

Assays:
basophils [1] = conditions: doses >=200 mg; not sustained beyond; cited from earlier work
basophils [2] = assay: Basophil activation; type: in vivo, human; conditions: for trough inhibition of CD203c: day 12; for inhibition of CD203c+ basophils, peak: 8 h on day 1
Method in brief: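 Heparinized whole blood was drawn at set timepoints from MAD subjects (healthy, asymptomatic atopic diathesis; oral q.d. or b.i.d.). It was stimulated ex vivo with anti-IgE for 25 minutes at 37°C/5% CO₂. CD63+ and CD203c+ basophils were counted as a percentage by flow cytometry and expressed as % inhibition versus baseline. Subjects with baseline CD63+ stimulation below 10% were excluded.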

[3] = Blood pharmacokinetics, single ascending dose; type: in vivo, human
Method in brief: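 Ten cohorts of 8 healthy adults aged 18–65 were randomized 3:1 to one fasted oral dose (0.5–600 mg) or placebo, double-blind. Blood was taken predose and at protocol timepoints up to day 8, and drug was measured by validated LC-MS/MS. Dose proportionality used regression of log Cmax and AUC on log dose, giving the slope with 90% CI.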

Safety and tolerability = type: in vivo, human; conditions: for dose-limiting toxicity: up to highest dose tested
[4] = statement in discussion, no value or reference printed; cited from earlier work
Food effect = type: in vivo, human; conditions: for MRT: mean (SD)
skin prick test wheal = assay: Skin prick test; type: in vivo, human; conditions: MAD
Method in brief: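 MAD subjects with atopic diathesis had skin prick tests to known allergens from 7 undiluted allergens (pollens, house dust mite, cat and horse dander). Tests were done at day −1, day 1 predose/2/8 h, day 2 predose and day 12 predose/8/24/96 h. Wheal diameter was the mean of the longest and perpendicular diameters. The predose average (day −1 and day 1) was compared with the average of all 7 postdose tests.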

BTK = BTK (Homo sapiens, UniProt Q06187); assay: BTK occupancy in blood; type: in vivo
Chain of BTK (Q06187 whole entry): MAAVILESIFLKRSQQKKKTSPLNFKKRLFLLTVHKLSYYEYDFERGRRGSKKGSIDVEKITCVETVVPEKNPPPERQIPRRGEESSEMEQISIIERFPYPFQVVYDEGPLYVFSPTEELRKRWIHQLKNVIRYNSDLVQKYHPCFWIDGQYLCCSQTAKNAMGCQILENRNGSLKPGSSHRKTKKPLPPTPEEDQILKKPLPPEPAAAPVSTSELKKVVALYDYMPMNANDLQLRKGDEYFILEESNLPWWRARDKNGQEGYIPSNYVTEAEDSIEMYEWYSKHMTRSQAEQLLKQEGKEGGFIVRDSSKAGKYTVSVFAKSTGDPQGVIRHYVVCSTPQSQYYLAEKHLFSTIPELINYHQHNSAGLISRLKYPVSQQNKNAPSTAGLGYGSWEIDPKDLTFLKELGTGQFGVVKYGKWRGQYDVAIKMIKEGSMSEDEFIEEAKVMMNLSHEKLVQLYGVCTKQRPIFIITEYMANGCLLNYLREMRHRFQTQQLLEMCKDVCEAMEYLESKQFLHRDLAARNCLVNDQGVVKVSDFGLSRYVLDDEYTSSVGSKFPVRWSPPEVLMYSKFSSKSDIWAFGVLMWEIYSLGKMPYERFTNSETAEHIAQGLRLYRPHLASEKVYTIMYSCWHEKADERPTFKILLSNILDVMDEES

[5] = Blood pharmacokinetics, multiple ascending dose; type: in vivo, human; conditions: for CLss/F: apparent total body clearance from blood at steady state; for CLss/F / AUC(0-t) / Cmax: mean (SD); for half-life: terminal half-life; for half-life / Tmax: median (minimum-maximum)
Method in brief: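 Fasted healthy subjects with asymptomatic atopic diathesis were randomized 3:1 to oral drug or placebo, q.d. or b.i.d., through day 12. Blood was sampled predose and to 24 h on day 1 (b.i.d. to 12 h), then at trough and 2 h postdose. Urine was also collected. Assay was LC-MS/MS. Log Cmax/AUC was regressed on log dose (slope, 90% CI).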

[6] = human, whole blood, oral, 100 mg, MAD 100 mg b.i.d., Day 1
[7] = human, whole blood, oral, 100 mg, MAD 100 mg b.i.d., Day 12
[8] = human, whole blood, oral, 200 mg, MAD 200 mg b.i.d., Day 12
[9] = human, whole blood, oral, 600 mg, MAD 600 mg q.d., Day 1

## C[C@H]1CN(C2COC2)CCN1c1ccc(Nc2cc(-c3ccnc(N4CCn5c(cc6c5CC(C)(C)C6)C4=O)c3CO)cn(C)c2=O)nc1 [fenebrutinib]
Basophils [1]
  duration of more than 90% CD63 inhibition: ≤ 8 h

## C=CC(=O)N(C)CCOc1c(N)ncnc1-c1cc(F)cc(NC(=O)c2ccc(C3CC3)cc2F)c1C [Remibrutinib]
Basophils [2]; MAD 10 mg q.d., last day of dosing
  trough level inhibition of CD63: 80%
Basophils [2]; MAD 100 mg b.i.d.
  trough inhibition of CD203c: 63%
Basophils [2]; MAD 200 mg b.i.d.
  inhibition of CD203c+ basophils, peak: 81.8%
  trough inhibition of CD203c: 67%
Basophils [2]; MAD 400 mg q.d.
  inhibition of CD203c+ basophils, peak: 84%
Basophils [2]; MAD daily dose >=50 mg, day 1-12 incl. day 12 predose
  inhibition of blood basophil activation (CD63 expression): Near complete; also recorded: Full inhibition
Basophils [2]; SAD 60 mg, after 24 h
  basophil inhibition (CD63 expression): ~90%
Basophils [2]; SAD 200 mg cohort, at 8 h
  inhibition of CD203c basophil activation marker: up to 79.4%
Basophils [2]; SAD, doses >=100 mg
  basophil inhibition (CD63 expression): almost complete inhibition
[3]; SAD cohorts
  dose proportionality of Cmax, AUCinf, AUClast over the full dose range: not demonstrated
[3]; human, whole blood, oral
  half-life: 1 to 2 h
[3]; human, whole blood, po
  Tmax: 0.5 to 1.25 h
Safety and tolerability; 100 mg MAD cohort, after trauma / vessel puncture, resolved spontaneously
  hematomas: two hematomas
Safety and tolerability; 600 mg MAD group, both had history of repeated epistaxis
  self-limiting epistaxis: Two subjects
Safety and tolerability; FE cohort, 2/12
  headache (most common AE): 16.7%
Safety and tolerability; FE cohort, 7 of 12 subjects
  Subjects with at least 1 AE: 58.3%
Safety and tolerability; FE cohort, fasted condition
  incidence of AEs: 16.7%
Safety and tolerability; FE cohort, fed condition
  incidence of AEs: 50%
Safety and tolerability; Food effect cohort, N = 12
  AE severity: Mild: 7 (58.3) n (%)
  AE severity: Moderate: 1 (8.3) n (%)
  Headache: 2 (16.7) n (%)
  Nasopharyngitis: 1 (8.3) n (%)
  Study drug-related AEs: 3 (25.0) n (%)
  Subjects with at least 1 AE: 7 (58.3) n (%)
Safety and tolerability; MAD cohorts, 5/48
  subjects with AEs suspected to be related to the study drug: 10.4%
Safety and tolerability; MAD cohorts, 24 subjects on remibrutinib
  incidence of AEs (subjects with at least 1 AE): 50.0%
Safety and tolerability; MAD cohorts, all doses, N = 48
  AE severity: Mild: 22 (45.8) n (%)
  AE severity: Moderate: 5 (10.4) n (%)
  AE severity: Severe: 1 (2.1) n (%)
  Headache: 5 (10.4) n (%)
  Nasopharyngitis: 3 (6.3) n (%)
  Study drug-related AEs: 5 (10.4) n (%)
  Subjects with at least 1 AE: 24 (50.0) n (%)
  Toothache: 1 (2.1) n (%)
Safety and tolerability; SAD 100 and 200 mg cohorts
  AEs reported: No AEs
Safety and tolerability; SAD cohorts, 17 subjects on remibrutinib
  Subjects with at least 1 AE: 28.3%
Safety and tolerability; SAD cohorts, all doses, N = 60
  AE severity: Mild: 16 (26.7) n (%)
  AE severity: Moderate: 1 (1.7) n (%)
  Headache: 6 (10.0) n (%)
  Nasopharyngitis: 4 (6.7) n (%)
  Study drug-related AEs: 7 (11.7) n (%)
  Subjects with at least 1 AE: 17 (28.3) n (%)
Safety and tolerability; SAD cohorts, all on remibrutinib, of 80 subjects
  subjects with AEs suspected to be related to the study drug: 7 subjects
Safety and tolerability; all cohorts
  changes in hematology, biochemistry, urinalysis parameters (vital signs, ECG): No clinically significant changes
Safety and tolerability; all doses
  dose-limiting toxicity: without any dose‐limiting toxicity
Safety and tolerability; all doses, listed as remibrutinib
  dose-limiting toxicity: No dose‐limiting toxicity
Safety and tolerability; all evaluated doses, up to 600 mg oral
  tolerability: well‐tolerated
Safety and tolerability; any cohort, overall summary
  SAEs or deaths: No SAEs or deaths
Safety and tolerability; any dose, bruising log and coagulation testing
  risk of bleeding: no increased risk of bleeding
[4]
  solubility: low solubility
Food effect; 60 mg single dose, standardized high-fat breakfast
  Delay of median Tmax, fed vs fasted: ~ 2 h
Food effect; 60 mg single dose, 90% CI 0.638-1.01
  Cmax geometric mean ratio (fed vs fasted): 0.801
Food effect; 60 mg single dose, 90% CI 1.14-1.47
  AUClast geometric mean ratio (fed vs fasted): 1.30
Food effect; 60 mg, fed vs fasted
  effect of food intake on exposure: no clinically relevant effect
Food effect; human, whole blood, oral, 60 mg, 60 mg single dose, Fasted
  MRT: 2.29 ± 0.72 h
Food effect; human, whole blood, oral, 60 mg, 60 mg single dose, Fed
  MRT: 4.17 ± 1.2 h
Food effect; human, whole blood, oral, 60 mg, Tmax, 60 mg single dose, Fed, median (min-max)
  Tmax: 2.78 h
Skin prick test wheal; day 12 predose, >=100 mg q.d.
  skin prick test (SPT) inhibition: Near complete
Skin prick test wheal; doses >=100 mg q.d., across all tests, subjects with atopic diathesis
  average decrease in wheal size (SPT): ~ 3 mm
BTK; MAD, doses >=50 mg, over the measured dosing period, complete = >95%
  BTK occupancy in blood: maintained complete BTK occupancy
BTK; SAD, lowest dose of 0.5 mg
  BTK occupancy in blood: no BTK occupancy
BTK; single dose
  lowest dose showing both complete BTK occupancy and almost complete basophil inhibition: 30 mg
[5]; MAD 100 mg b.i.d., Day 12
  CLss/F: 255 (153) L/h
[5]; MAD 100 mg q.d., Day 12
  CLss/F: 198 (88.7) L/h
[5]; MAD 200 mg b.i.d., Day 12
  CLss/F: 267 (126) L/h
[5]; MAD 400 mg q.d., Day 12
  CLss/F: 366 (150) L/h
[5]; MAD 600 mg q.d., Day 12
  CLss/F: 521 (131) L/h
[5]; MAD cohorts
  dose proportional increases of Cmax and AUC over the full dose range: not observed
  time to steady-state: third day of dosing
[5]; across doses in all MAD cohorts, urine
  direct renal excretion, contribution to total apparent blood clearance: ~ 1%
[5]; human, whole blood, oral, 100 mg, AUC0–12 h, MAD 100 mg b.i.d., Day 12
  AUC(0-t): 496 ng·h/mL
[5]; human, whole blood, oral, 100 mg, AUC0–24 h, MAD 100 mg q.d., Day 12
  AUC(0-t): 485 ng·h/mL
[5]; human, whole blood, oral, 100 mg, AUClast, MAD 100 mg b.i.d., Day 12
  AUC(0-t): 518 ng·h/mL
[5]; [6]
  Cmax: 180 ng/mL
  Tmax: 1.5 h
[5]; [7]
  Cmax: 306 ng/mL
  Tmax: 0.775 h
[5]; human, whole blood, oral, 100 mg, T1/2, MAD 100 mg b.i.d., Day 12
  half-life: 2.84 h
[5]; human, whole blood, oral, 200 mg, AUC0–12 h, MAD 200 mg b.i.d., Day 1
  AUC(0-t): 464 ng·h/mL
[5]; human, whole blood, oral, 200 mg, AUC0–12 h, MAD 200 mg b.i.d., Day 12
  AUC(0-t): 890 ng·h/mL
[5]; human, whole blood, oral, 200 mg, AUClast, MAD 200 mg b.i.d., Day 1
  AUC(0-t): 464 ng·h/mL
[5]; human, whole blood, oral, 200 mg, MAD 200 mg b.i.d., Day 1
  Cmax: 236 ng/mL
[5]; [8]
  Cmax: 347 ng/mL
  Tmax: 0.992 h
[5]; human, whole blood, oral, 200 mg, T1/2, MAD 200 mg b.i.d., Day 12
  half-life: 12.4 h
[5]; human, whole blood, oral, 400 mg, AUC0–24 h, MAD 400 mg q.d., Day 1
  AUC(0-t): 977 ng·h/mL
[5]; human, whole blood, oral, 600 mg, AUC0–24 h, MAD 600 mg q.d., Day 1
  AUC(0-t): 1080 ng·h/mL
[5]; human, whole blood, oral, 600 mg, AUC0–24 h, MAD 600 mg q.d., Day 12
  AUC(0-t): 1230 ng·h/mL
[5]; [9]
  Cmax: 550 ng/mL
  Tmax: 0.75 h
[5]; human, whole blood, oral, mean residence time (MRT), multiple doses (q.d. and b.i.d.), overall statement
  MRT: < 3 h
[5]; multiple doses (q.d. and b.i.d.), overall statement
  mean residence time (MRT): ~ 3 h
[5]; overall statement in discussion
  number of doses to steady state: less than 5 doses
[5]; q.d. and b.i.d. dosing
  accumulation with multiple doses: no pronounced accumulation; also recorded: no marked accumulation
